A selection: hits, their analogues and other compounds. The true share with any hit is near 4.3%.
STAT3 inh: IL-6 driven STAT3 reporter inhibitors, primary screen, U3A cells, luciferase, luminescence, MLSCN library | IL-6 STAT3-luciferase reporter; host cell line lacks STAT1 | inhibition, % at 5.5 µM | 0.89% of 190,000 active | AID 862, 2007;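 active = inhibition above the mean inhibition across all screened compounds plus 3 SD, cut at about 44% in these data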
STAT3 activator: IL-6 driven STAT3 reporter potentiators, primary screen, U3A cells, luciferase, luminescence, MLSCN library. IL-6 STAT3-luciferase reporter; 100% = signal with IL-6 EC80 alone. activation (% of control), % at 5.6 µM. 0.91% of 190,000 active. AID 871, 2007;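 active = activation above the screen-wide mean of compound activation plus 3 SD, cut at about 130% in these data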
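Material: STAT1-lacking human U3A cells, STAT3 luciferase reporter | Benchmarks: IL-6-only wells as 100% reference | Probe or stimulus: IL-6 (33 ng/mL) | Timing: Compound 1 h, then IL-6 6 h at 37 °C | Detection: Luminescence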
STAT1 activator: STAT1 signaling activators, primary screen, cell-based, HTS, luciferase reporter; 2.6% of 200,000 active; AID 932, 2007; activation (% of control), % at 5.5 µM; NIH 3T3 STAT1-luciferase reporter, IFN-gamma, luminescence; 100% = IFN-gamma alone, no compound;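 active = activation above the screen-wide mean activation plus 3 SD, cut at about 130% in these data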
STAT1 blocker: STAT1 signaling inhibitors, primary screen, cell-based, HTS, luciferase reporter | AID 920, 2007 | 0.35% of 200,000 active | NIH 3T3 STAT1-luciferase reporter, IFN-gamma, luminescence | inhibition, % at 5.5 µM;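 active = inhibition above a set limit, the mean inhibition across all tested compounds plus 3 SD, cut at about 34% in these data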
STAT1 act conf: STAT1 signaling activators, confirmation, cell-based, HTS, luciferase reporter; activation (% of control), % at 5.7 µM; shares compounds with STAT1 activator; NIH 3T3 STAT1-luciferase reporter, IFN-gamma potentiation, luminescence; 100% = IFN-gamma EC80 alone, no compound; 97% of 1,200 active;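 active = activation above a set limit carried over from the earlier primary STAT1 screen, cut at about 140% in these data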
NFkB act: NF-kB reporter activators, TNF-alpha stimulated, counter-screen for STAT1 activator project, cell-based, HEK293T, luciferase luminescence; shares compounds with STAT1 activator; 100% = TNF-alpha with vehicle only; activation (% of control), % at 5.7 µM; 43% of 1,200 active;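 active = activation above the mean of solvent-only control wells plus 3 SD, set per campaign, cut at about 130% in these data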;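 note: TNF-alpha given at a submaximal dose yielding about 80% of full reporter signal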
STAT3 act 2: STAT3 reporter activation by STAT1 hits, confirmation, counter-screen for STAT1 activator project, U3A cells, luciferase, luminescence; 46% of 1,200 active; AID 1316, 2008; IL-6; cells lack STAT1; 100 = IL-6 alone, no compound effect; shares compounds with STAT1 activator; activation (% of control), % at 5.7 µM;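 active = activation above the solvent-only control well mean plus 3 SD, set per plate batch, cut at about 110% in these data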;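 note: higher means more STAT3 reporter activation so hits are non-selective activators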
Of the large screens only hits and unclear results are named; the others gave an inactive call (follow-up assays come after a bar, where shown).

Cc1nn(C)c(C)c1CNC(=O)Nc1cccc(Cl)c1	none
Cc1ccc(NC(=O)C(=O)NCCN2CCN(S(C)(=O)=O)CC2)cc1C	none
CC1=CC(=C2C(=O)c3ccccc3C2=O)C=C(C)O1	none
COc1ccc(C(=S)Nc2ccc(N(C)C)cc2)cc1	none
O=C1OC2(CCCCC2)OC(=O)C1=CNc1ccc2c(c1)OCO2	none
O=c1cc(-c2ccccc2Cl)oc2cc(O)cc(O)c12	none
CCOc1ccc(/C=N/NC(=O)Nc2ccccc2)cc1	STAT1 activator 161 | STAT1 act conf 208 | NFkB act 140 | STAT3 act 2 121
O=C(/C=C/c1ccco1)Nc1ccccn1	STAT1 activator 152 | STAT1 act conf 177 | NFkB act inactive | STAT3 act 2 inactive
COc1ccc(-n2c(C(C)(C)C)csc2=Nc2c(C)n(C)n(-c3ccccc3)c2=O)cc1	none
O=C(Nc1cc(S(=O)(=O)N2CCOCC2)ccc1N1CCCC1)c1ccc2c(c1)S(=O)(=O)c1ccccc1C2=O	none
COc1cccc(N/C=C/C(=O)c2ccc(Cl)cc2)c1	STAT1 activator 180 | STAT1 act conf 239 | NFkB act inactive | STAT3 act 2 inactive
Cc1nc2ccc(NC(=O)c3cc([N+](=O)[O-])cc([N+](=O)[O-])c3Cl)cc2s1	none
O=C(/C=C/Nc1ccc(Nc2ccccc2)cc1)c1cccs1	STAT1 activator 162 | STAT1 act conf 166 | NFkB act 140 | STAT3 act 2 inactive
O=C(CSC1=NCCN1)Nc1ccccc1[N+](=O)[O-]	none
CS(=O)(=O)N1CCCC(C(=O)Nc2ccc(F)cc2F)C1 (stereo unspecified)	none
c1ccc(-c2nc3c(ccc4ccccc43)[nH]2)nc1	STAT1 activator 173 | STAT1 act conf 187 | NFkB act inactive | STAT3 act 2 130
CC(NC(=O)CCn1nc(-c2ccc(Cl)cc2)ccc1=O)c1ccccc1 (stereo unspecified)	none
O=C(N/N=C/c1ccccn1)c1cccc([N+](=O)[O-])c1	none
On1nnc2c3ccccc3c3ccccc3c21	none
CC1CCN(c2ncnc3c2cnn3-c2ccccc2)CC1	STAT1 activator 154 | STAT1 act conf 246 | NFkB act 136 | STAT3 act 2 inactive
CCC(N=c1cc(-c2ccc(OC)cc2)oc2ccc(C)cc12)C(=O)O (stereo unspecified)	STAT1 activator 164 | STAT1 act conf 137 | NFkB act inactive | STAT3 act 2 inactive
O=C(Nc1ccccc1)c1cccc(S(=O)(=O)N2CCCCC2)c1	none
Clc1ccc(-n2ncc3c(N4CCCC4)ncnc32)cc1	STAT1 activator 184 | STAT1 act conf 207 | NFkB act inactive | STAT3 act 2 inactive
N/C(=N\OC(=O)c1ccc(F)cc1)c1ccccc1	STAT1 activator 157 | STAT1 act conf 196 | NFkB act inactive | STAT3 act 2 116
N/C(=N\OC(=O)c1cccc(Br)c1)c1ccncc1	none
Cc1cccc(Nc2nc(-c3ccccn3)cs2)n1	STAT1 activator 191 | STAT1 act conf 271 | NFkB act 139 | STAT3 act 2 inactive
O=C(Nc1nc2c(s1)CCCC2)c1ccc(Br)s1	STAT1 activator 166 | STAT1 act conf 256 | NFkB act 138 | STAT3 act 2 inactive
CN(C)c1ccc(/C=N/N=C(N)N)cc1[N+](=O)[O-]	none
CC(=O)Cc1nsc(Nc2ccc(C)cc2)n1	STAT1 activator 156 | STAT1 act conf 190 | NFkB act 137 | STAT3 act 2 122
CCOC(=O)CSc1nc2ccc(C)cc2cc1C#N	STAT1 activator 157 | STAT1 act conf 221 | NFkB act 142 | STAT3 act 2 inactive
CCCCN(C)CCCNC(=O)c1cc(=O)[nH]c2ccc(S(=O)(=O)N3CCCCC3C)cc12 (stereo unspecified)	none
O=C(CC1Nc2ccccc2NC1=O)c1ccccc1 (stereo unspecified)	STAT1 activator 156 | STAT1 act conf 206 | NFkB act inactive | STAT3 act 2 165
CCOC(=O)CSc1nc2cc(C)ccc2cc1C#N	STAT1 activator 153 | STAT1 act conf 213 | NFkB act 139 | STAT3 act 2 inactive
CCc1nnc(NC(=O)Nc2ccccc2OC)s1	none
CC(=O)Nc1nc(C)c(-c2csc(Nc3ccccn3)n2)s1	STAT1 activator 191 | STAT1 act conf 221 | NFkB act 142 | STAT3 act 2 120
Nc1ccc(Nc2nc(-c3cccs3)cs2)cc1	STAT1 activator 160 | STAT1 act conf 168 | NFkB act 142 | STAT3 act 2 inactive
N/C(=N\OC(=O)c1cccc(F)c1)c1ccccc1	STAT1 activator 166 | STAT1 act conf 169 | NFkB act inactive | STAT3 act 2 114
Cc1cccnc1Nc1nc(-c2ccccn2)cs1	STAT1 activator 256 | STAT1 act conf 261 | NFkB act 168 | STAT3 act 2 inactive
CC(C)CNC(=O)NC(=O)COC(=O)Cn1cnc2ccccc2c1=O	none
CCOC(=O)C1=C(C)N=C2SC=C(C)N2C1c1ccc(OC)cc1 (stereo unspecified)	none
COc1ccccc1N1CCN(C(C)C(=O)N2CC(C)OC(C)C2)CC1 (stereo unspecified)	none
CCOc1ccc(C(=O)NCC(c2cccs2)N(C)C)cc1 (stereo unspecified)	none
CCOC(=O)CSc1nc2cc(OC)ccc2cc1C#N	STAT1 activator 168 | STAT1 act conf 259 | NFkB act 145 | STAT3 act 2 112
Cc1cccn2c(CN(C)CCC3CCCCO3)c(C(=O)N3CCCCC3)nc12 (stereo unspecified)	none
Nc1ccccc1SCc1cn2cccnc2n1	none
Cc1nc(NC(=O)c2csc3ccccc23)sc1C	STAT1 activator 176 | STAT1 act conf 256 | NFkB act 137 | STAT3 act 2 111
Cc1ccc(/C(N)=N/OC(=O)c2ccc(F)cc2)cc1	STAT1 activator 153 | STAT1 act conf 173 | NFkB act 135 | STAT3 act 2 inactive

From PubChem BioAssay
